# Rce1 inhib: inhibitors of yeast Ras-converting enzyme; Q03530; calls only; 290,000 compounds, 0.27% hits; yeast membranes, quenched prenylated peptide cleavage fluorescence; AID 2563;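 active = fall in fluorescence gain of 50% or more versus controls, with final raw signal at or below 3038400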
# Target sequence (Q03530 whole entry, looked up): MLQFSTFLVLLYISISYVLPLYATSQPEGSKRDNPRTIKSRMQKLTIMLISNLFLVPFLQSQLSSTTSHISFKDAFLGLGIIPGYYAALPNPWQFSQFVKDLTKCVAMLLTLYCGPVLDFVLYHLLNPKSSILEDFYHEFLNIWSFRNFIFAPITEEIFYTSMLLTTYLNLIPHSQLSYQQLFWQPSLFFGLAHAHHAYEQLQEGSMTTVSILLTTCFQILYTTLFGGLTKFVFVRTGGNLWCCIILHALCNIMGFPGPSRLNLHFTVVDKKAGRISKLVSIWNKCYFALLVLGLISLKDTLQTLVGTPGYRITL
# Rev-erbA mod: Rev-erb alpha (human) modulation; P20393; Rev-erbα–FITC-DNA binding, fluorescence polarization, 90 min; activity, % at 10 µM; 370,000 compounds, 0.79% hits;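 active = activity above about 14%, limit read from the data; passing the limit was not always enough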
# UCH37 inh: inhibitors of human deubiquitinating enzyme UCH37. Q9Y5K5. purified proteasome/UCH37, Ub-AMC cleavage fluorescence. inhibition, % (concentration not given with the values). 330,000 compounds, 0.33% hits. AID 588478;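 active = mean inhibition over replicate wells above about 20%, limit read from the data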
# Target sequence (Q9Y5K5 whole entry, looked up): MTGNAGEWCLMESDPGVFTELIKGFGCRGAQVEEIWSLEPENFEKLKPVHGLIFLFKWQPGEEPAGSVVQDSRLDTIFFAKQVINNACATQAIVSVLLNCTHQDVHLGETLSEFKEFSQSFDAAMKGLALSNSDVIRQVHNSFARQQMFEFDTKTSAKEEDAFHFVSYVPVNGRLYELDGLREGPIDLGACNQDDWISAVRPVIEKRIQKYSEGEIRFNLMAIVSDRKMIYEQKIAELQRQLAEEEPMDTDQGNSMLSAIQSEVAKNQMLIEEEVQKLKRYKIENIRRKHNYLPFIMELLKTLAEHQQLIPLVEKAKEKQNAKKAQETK
#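 Signal – fluorescence, ex 355 nm, em 460 nm · System – Proteasome-bound UCH37 · Input – 0.15 nM proteasome as dispensed · Timing – 30 min preincubation with enzyme, 25 min cleavage at room temperature · Read-out basis – percent inhibition of cleavage signal versus uninhibited and no-proteasome wells · Medium – Tris-HCl pH 7.4 with ATP-MgCl2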
# PG9 Ab binder: small molecules binding HIV-1 gp120 antibody PG9 | TR-FRET gp120-PG9 antibody binding | 360,000 compounds, 0.43% hits | AID 624416 | inhibition, % at 6.7 µM; in the data active = inhibition above about 8.5%
# beta cell repl: induces beta-cell replication in MIN6 cells; MIN6 cells proliferation, ATPlite luminescence, 48 h; cells starved in 0.2% serum; 100% = growth in 10% serum; proliferation, % at 10 µM; 330,000 compounds, 0.29% hits;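 active = compounds whose signal lies at least 3.5 SD above the mean of all wells on their plate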
# Yeast superoxide: yeast age-related superoxide inhibition as caloric restriction mimetic; S. cerevisiae aged cells, superoxide DHE fluorescence; stronger effect = lower value; superoxide response (% of plate mean), % at 10 µM; 330,000 compounds, 0.18% hits; AID 2690;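 active = superoxide response under a set limit, about three screen SD below normal, cut at about 65% in these data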;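 note: yeast aged for seven days with compound at 30 °C before DHE staining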
# Superoxide pick: confirmation of caloric restriction mimetics inhibiting yeast age-related superoxide. 850 compounds, 1% hits. superoxide response (% of plate), % at 10 µM. shares compounds with Yeast superoxide. AID 434994. S. cerevisiae aging, superoxide DHE fluorescence; stronger effect = lower value;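 active = superoxide signal below 65% of the plate average of sample wells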;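 note: cells aged with compound for 7 days at 30 degrees C before staining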
# DHE counter: compound alters DHE oxidation or fluorescence in yeast. shares compounds with Yeast superoxide. S. cerevisiae BY4741, flow cytometry; stronger effect = lower value. 850 tested, under 10 active. fluorescence response, % at 10 µM;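 active = fluorescence response below 15%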;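 note: lower means stronger quenching of DHE signal or ROS scavenging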
# A number is an active result; – = inactive; · = not tested or not shown. An excerpt weighted towards active compounds, which were near 1.9% of everything screened.
SMILES,Rce1 inhib,Rev-erbA mod,UCH37 inh,PG9 Ab binder,beta cell repl,Yeast superoxide,Superoxide pick,DHE counter
CCOC(=O)N1CCC(NC(=O)c2ccc3c(c2)sc2nc(-c4cccc(OC)c4)cn23)CC1,–,·,–,·,·,·,·,·
Cc1cc(C)nc(SC(C)C(=O)NN=Cc2cccs2)n1 (centres undefined),·,·,–,·,·,·,·,·
O=C(COc1ccccc1F)Nc1nnc(-c2ccncc2)s1,–,–,–,–,–,55.4,–,–
COC(=O)[C@]12CCCCC=C1N(Cc1cccc3ccccc13)C(=O)[C@H](CC(=O)NCc1cccc3ccccc13)C2,·,–,·,–,·,·,·,·
COc1ccc(N(CC(=O)NN=Cc2cc(Br)c(C)o2)S(=O)(=O)c2ccc(NC(C)=O)cc2)cc1,·,·,–,·,·,·,·,·
CC(=O)c1ccc(N2CCN(C(=O)c3ccc(Br)cc3)CC2)c(F)c1,–,–,–,–,–,–,–,–
COc1ccc(C=NOCc2ccccc2C#N)c(OC)c1,·,·,–,·,·,·,·,·
CN(Cc1ccccc1)C(=O)CSc1nc2c(c(C(F)(F)F)n1)CCc1ccccc1-2,–,–,–,–,–,–,·,·
Cc1ccc(C)c(N2CCN(C(=O)c3ccccc3Br)CC2)c1,–,–,–,–,–,–,–,–
Cc1cc(/C=N/NC(=O)C(O)(c2ccccc2)c2ccccc2)c(C)n1-c1ccc(C(=O)O)cc1,–,–,·,–,–,55.5,–,–
Cn1ccc(C(=O)NN=Cc2ccccc2[N+](=O)[O-])n1,·,·,–,·,·,·,·,·
CC(Cn1nc([N+](=O)[O-])cc1C)=NNC(=O)COc1c(Cl)cc(Cl)cc1Cl,·,·,–,·,·,·,·,·
O=C(CNC(=O)c1cc(=O)[nH]c2ccc(S(=O)(=O)N3CCOCC3)cc12)Nc1ccc(F)c(F)c1,·,–,–,–,·,·,·,·
Cc1ccccc1OCC(=O)NN=Cc1cccn1C,·,·,–,·,·,·,·,·
O=S(=O)(c1ccc(Cl)s1)N1CCC(Cc2ccccc2)CC1,–,–,–,–,–,62.3,–,–
CNC(=O)c1c(NC(=O)c2ccc(S(=O)(=O)N(C)c3ccccc3)cc2)sc2c1CCN(C(C)C)C2,–,–,–,–,–,54.2,–,–
CC1C(=O)N(Cc2ccccc2F)c2ccccc2N1C(=O)c1c(F)cccc1F (centres undefined),–,–,–,–,–,65.3,–,–
N=c1oc2cc(O)ccc2cc1C(=O)Nc1ccc(Cl)cc1,–,–,–,–,–,49.9,–,–
Cc1cccc(NC(=O)c2sc(NC(=O)COc3ccccc3)c(C#N)c2C)c1C,–,–,–,–,–,–,·,·
CN(C)S(=O)(=O)N1CCN(c2cccc(Cl)c2)CC1,–,–,–,–,–,64.3,–,–
O=C(Cc1ccc(Cl)cc1)Nc1cc(S(=O)(=O)N2CCOCC2)ccc1N1CCCC1,–,–,–,–,–,–,–,–
CCCCCC1CC(C(C)=NNC(N)=O)OC1=O (centres undefined),·,·,–,·,·,·,·,·
CC(C)OC(=O)CSc1nnc(-c2ccc(Cl)cc2Cl)o1,–,–,–,–,–,–,–,–
CCOc1cccc(/C=C/c2ccc3cccc(O)c3n2)c1OC,–,–,·,–,–,41.6,–,–
CN(C)CCCN1C(=O)c2cccc3c(Br)ccc(c23)C1=O,–,–,–,–,–,–,·,·
SMILES,Rce1 inhib,Rev-erbA mod,UCH37 inh,PG9 Ab binder,beta cell repl,Yeast superoxide,Superoxide pick,DHE counter
CCOc1ccccc1NC(=O)NCc1ccc(F)cc1,–,–,–,–,–,64.5,–,–
CC1Cc2nc(SCC(=O)N3CCc4ccccc43)n(C)c(=O)c2S1 (centres undefined),–,–,–,–,–,–,·,·
COc1ccc(CC(=O)Nc2sc3c(c2C(N)=O)CCCC3)cc1,–,–,–,–,–,–,·,·
COc1ccc(C2(C(=O)NCCc3ccccc3)CCCC2)cc1OC,–,·,–,·,–,46.9,–,–
COC(=O)c1c(NC(=O)c2ccccc2N(C)S(=O)(=O)c2ccccc2)sc2c1CCCC2,–,–,–,–,·,·,·,·
CN(C)CCN1C(=O)C(O)=C(C(=O)c2cc3ccccc3o2)C1c1ccccn1 (centres undefined),–,·,·,·,–,–,·,·
Cc1ccc(S(=O)(=O)N2CCCC2)cc1C(=O)O,–,–,·,–,–,–,–,–
COc1ccccc1C(=O)Nc1ccon1,–,–,–,–,–,–,·,·
CCOC(=O)c1cc(=O)n(Cc2ccccc2C)c2ccccc12,–,–,–,–,–,61.0,–,–
O=C(CN1CCN(c2ccccc2F)CC1)c1ccc2cc[nH]c2c1,–,–,–,–,–,62.7,–,–
COc1cccc(NS(=O)(=O)c2c(C)cc(C)cc2C)c1,–,–,–,–,–,–,–,–
CCc1ccc(OCC(=O)NN=C(C)c2ccc(OC(F)F)cc2)cc1,·,·,–,·,·,·,·,·
Cc1ccc2oc(=O)c3cc(C(=O)NCCCN4CCN(C)CC4)sc3c2c1,–,–,–,–,–,–,·,·
COc1ccc(S(=O)(=O)N2CCCC2)cc1C(C)C,–,–,–,–,–,–,–,–
O=c1[nH]c2ccccc2cc1CN(Cc1cccnc1)S(=O)(=O)c1ccc(Cl)cc1,–,–,–,–,–,65.0,–,–
CC1=NNC(=O)C1CC(=O)NN=C/C=C/c1ccccc1 (centres undefined),·,·,–,·,·,·,·,·
Cc1cc(C)cc(NC(=O)N2CCNC(=O)C2CC(=O)Nc2cc(Cl)ccc2Cl)c1 (centres undefined),–,–,–,–,–,64.5,–,–
CC1(C)C(=O)CC[C@@]2(C)[C@H]1CC[C@@]1(C)CC3=C(CC[C@@H]12)[C@@]1(C)CCC(=O)C(C)(C)[C@@H]1CC3,·,·,·,·,–,63.9,–,–
Cc1cccc([C@@H](NC(=O)OC(C)(C)C)C(=O)OC(C)(C)C)c1,·,–,–,–,–,62.1,–,–
CCOC(=O)c1cccc(S(=O)(=O)N2CCCC2)c1,–,–,–,–,–,–,–,–
COc1ccc(S(=O)(=O)N2CCCC2)cc1C(=O)O,–,–,–,–,–,–,–,–
O=[N+]([O-])c1ccc(SCc2ccco2)cc1N1CCOCC1,–,–,–,–,–,–,·,·
O=C(NN=CC1CC=CCC1)c1cc(Br)ccc1O (centres undefined),·,·,–,·,·,·,·,·
Cc1ccc(C)c(N2CCN(C(=O)c3csc(C)c3C)CC2)c1,–,–,–,–,–,–,·,·
Cc1nc(C)c(C(=O)O)c(-c2ccsc2)c1C(=O)O,–,–,–,–,–,60.9,–,–
Cc1cc(OCC(=O)N(C)C2CCCCC2)cc(C)c1Cl,–,–,–,–,–,55.6,–,–
COc1ccc(-c2nc3ccccc3c(=O)n2O)cc1,–,–,–,–,–,61.2,–,–
COc1ccc(OC)c(C=NNC(=O)c2ccc(Cn3cc([N+](=O)[O-])cn3)o2)c1,·,·,–,·,·,·,·,·
CCOc1cccc(/C=C/c2ccc3cccc(O)c3n2)c1O,–,–,–,–,–,–,·,·
CC(=O)Nc1ccc(S(=O)(=O)N2CCN(Cc3ccncc3)CC2)cc1,–,–,–,–,–,–,·,·
